V-ATPase pH = regulators of yeast V-ATPase proton pumping, primary screen, pHLuorin cytosolic pH fluorescence; S. cerevisiae; response, % at 10 µM; 350,000 tested, 0.37% active; in the data active = response mostly above about 7.3%, no sharp cut-off; inactive = mostly below about 5.4%; note: actives read high
ARFGAP1 inh = inhibitors of rat ARFGAP1 GAP activity, primary screen, biochemical, fluorescence polarization, GDP tracer; Arfgap1-stimulated ARF1 GTP hydrolysis, GDP FP detection; inhibition, % at 16.5 µM; 360,000 tested, 0.26% active;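 active = inhibition above a per-plate limit, mean inhibition of low control wells plus 3 SD, cut at about 25% in these data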
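Assay system: Rat Arfgap1 GAP domain (His6, aa 1-136), purified enzyme | Buffer or medium: HEPES 25 mM pH 7.5, NaCl 150 mM, MgCl2, DTT | Schedule: GTP hydrolysis reaction 2 h at 25 °C | Signal: FP of antibody-bound GDP Alexa 633 tracer, ex 620/em 688 nm | Measure: Percent inhibition of Arfgap1-stimulated GTP hydrolysis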
ASAP1 inh = inhibitors of human ASAP1 ArfGAP activity, primary screen, biochemical, fluorescence polarization. Arf-GAP with SH3 domain, ANK repeat and PH domain-containing protein 1 (Homo sapiens), …. ASAP1-stimulated ARF1 GTP hydrolysis, GDP FP detection. inhibition, % at 16.5 µM. 360,000 tested, 0.19% active. AID 624377, 2012; in the data active = inhibition above about 25%
Target sequence (Q9ULH1 325-724 limits assumed): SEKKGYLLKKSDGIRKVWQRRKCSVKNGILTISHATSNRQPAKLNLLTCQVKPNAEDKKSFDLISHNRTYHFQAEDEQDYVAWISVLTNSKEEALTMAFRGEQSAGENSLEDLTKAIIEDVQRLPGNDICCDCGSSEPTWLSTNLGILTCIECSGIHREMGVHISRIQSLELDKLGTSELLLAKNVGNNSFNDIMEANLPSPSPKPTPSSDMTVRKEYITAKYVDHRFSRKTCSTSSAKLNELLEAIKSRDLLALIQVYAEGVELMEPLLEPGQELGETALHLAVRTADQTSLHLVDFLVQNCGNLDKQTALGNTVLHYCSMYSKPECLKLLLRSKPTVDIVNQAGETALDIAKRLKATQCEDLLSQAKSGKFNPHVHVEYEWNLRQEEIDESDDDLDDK
CendR NRP1 mod = modulators of CendR peptide binding to NRP-1, primary screen, biochemical, fluorescence polarization, uHTS; Neuropilin-1 (Homo sapiens), O14786; inhibition, % at 25 µM; AID 602438, 2012; 360,000 tested, 0.85% active; FAM-RPARPAR peptide binding to NRP-1;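 active = inhibition or corrected inhibition above about 18%, plus a signal ratio from 0.5 to 1.5, limit read from the data, passing the limit was not always enough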
Granule exo inh = LAMP-1 surface exposure blockers, TALL-104 cells – cell-based, flow cytometry, MLPCN library, primary screen; TALL-104 LAMP-1 surface exposure; cells stimulated with thapsigargin and PMA; AID 651702, 2012; 360,000 tested, 0.66% active; inhibition, % at 10 µM;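 active = inhibition above about 55%, limit read from the data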
A number is an active result; i = inactive; nt = not tested or not shown. Only some compounds are listed: those with a hit (about 2.2% of all), similar ones and a draw of the others.

SMILES	V-ATPase pH	ARFGAP1 inh	ASAP1 inh	CendR NRP1 mod	Granule exo inh
Cc1ccc(-c2cccc(C3CC=CC4C3C(=O)N(Cc3ccccc3)C4c3cc(C)ccc3F)c2)cc1 (configuration not stated)	i	i	i	30	i
CCOC(=O)C1(CCOc2ccccc2)CCN(Cc2cccc3c2OCO3)CC1	i	i	i	i	i
CCN1CCN(Cc2ccc(NC(=O)c3cc(NC(=O)c4cc(-c5ccc(OC)cc5)n[nH]4)cc(OC)c3)cc2C(F)(F)F)CC1	i	31	26	i	i
CN(C)C(=O)CCc1ccc2c3c([nH]c2c1)[C@]1(CCc2ccccc2)[C@@H](C(=O)N2CCCCC2)C[C@H](CC(=O)NC(C)(C)C)C(=O)N1CC3	i	i	i	i	i
CCn1c(CCn2c3ccccc3c3ccccc32)n[nH]c1=S	i	i	i	40	i
CC(C)c1ccc(/C=N/NC(=O)c2ccc(-n3cnnn3)cc2)cc1	i	i	i	i	i
CN(CC(=O)Nc1ccc(N2CCOCC2)cc1)C(=O)CSc1ccccc1F	i	i	i	i	i
Nc1cc(Cl)ccc1Oc1ccc2ccccc2c1	16	i	i	i	i
O=[N+]([O-])c1ccc(N=Nc2c(Cl)cc(O)cc2Cl)cc1	i	i	i	i	78.8
CCCCOc1ccc(/C=c2\sc3ncnn3c2=O)cc1	i	i	i	20.3	i
Oc1c(N=Nc2ccccn2)ccc2ccccc12	i	i	i	i	102
CN(C)c1ccc(C(=O)NCC2CCN(C(=O)C(=O)c3cccs3)CC2)cc1	nt	i	i	nt	nt
COc1ccc(C2=C3C(=O)OCC3Cc3ncn(Cc4ccccc4)c32)cc1 (configuration not stated)	i	i	i	i	i
COc1ccccc1CNC(=O)Cc1c[nH]c2ccccc12	13	i	i	i	i
Nc1nc(SCC(=O)NC2CCCCC2)n[nH]1	i	i	i	i	76
COC(=O)Oc1ccc(/C=N/NC(=O)CN(c2ccccc2Br)S(C)(=O)=O)cc1OC	i	i	i	23.4	i
CCn1c(C)nc2cc(OC)ccc21	i	i	i	21	i
COc1ccc(NC(=O)/C=C/c2cccc(F)c2)cn1	i	i	i	19.1	i
CC(C)CNc1oc(-c2ccco2)nc1C#N	i	i	i	22	i
CC(=O)Nc1ccc(CNc2nc(NC(C)C)nc3ccsc23)cc1	nt	i	i	28	i
CCCCNC(=S)N1CCn2cccc2C1c1ccccc1 (configuration not stated)	i	i	i	27	i
CCOC(=O)[C@]12CCC=C1N(Cc1ccc(Cl)cc1Cl)C(=O)[C@H](CC(=O)NCC1CCCCC1)C2	nt	i	i	i	i
Cc1cccnc1NC(=O)CN1C(=O)NC(C)(c2ccc3ccccc3c2)C1=O (configuration not stated)	i	i	i	27.9	i
CCN(C(=O)COc1ccc(C(C)=O)cc1)c1cccc2ccccc12	i	i	i	36	i
Cn1c(CNc2nc3ccccc3n2CCN2CCCCC2)nc2ccccc21	i	i	i	i	i
SMILES	V-ATPase pH	ARFGAP1 inh	ASAP1 inh	CendR NRP1 mod	Granule exo inh
O=C(c1ccc(-c2ccccc2Cl)s1)N1CCOCC1	i	i	i	35	i
Cc1ccc(C(=O)NCc2ccc(Cl)cc2)cc1S(=O)(=O)N1CCCCC1	i	i	i	i	i
COc1ccc(S(=O)(=O)N2CCOCC2)cc1NC(=O)c1ccccc1C	i	i	i	i	i
O=C(NC(=S)Nc1ccccc1N1CCCC1)c1ccco1	i	i	i	28	i
Nc1cc(=O)[nH]c(SCC(=O)Nc2cc(Cl)cc(Cl)c2)n1	i	i	i	i	i
COc1cc(-c2nnc(SCC(=O)c3ccccc3)o2)cc(OC)c1OC	i	i	i	i	i
COc1ccc(-c2ccc(C)cc2)cc1[C@H]1[C@@H]2C=CCC[C@@]2(C)C(=O)N1Cc1ccccc1	i	i	i	i	i
O=S(=O)(NCc1ccc(F)cc1)c1ccc(-n2cccn2)cc1	i	i	i	21.2	i

Source: PubChem BioAssay (several laboratories)
